We go through 2 compounds from ChEMBL document CHEMBL5252546, “Salutaxel, a Conjugate of Docetaxel and a Muramyl Dipeptide (MDP) Analogue, Acts as Multifunctional Prodrug That Inhibits Tumor Growth and Metastasis” (J Med Chem, 2018).

pIC50: −log10 of the molar value. Activity calls are given as the source filed them. The rule behind the calls is not given here.

A short description of data set [1]: AUC (0-t) in female rat at 2 mg/kg,iv measured upto 24 hrs. It counts as ADME, organism-based. On the set-up: time < 24 hrs, dose 2 mg/kg, route iv. The note with it: in vivo. The method in brief:
(§1)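 Single iv dose: rats 2, 4 or 8 mg/kg by intravenous injection; Beagle dogs 1, 2 or 4 mg/kg by intravenous infusion. Plasma concentration–time data were analysed by sex and pooled. Reported parameters: Cmax, Tmax, AUC0−t, AUC0−∞, MRT0−∞, t1/2, CL, Vss, given as mean ± SD.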

A short description of data set [2]: Stability in mouse plasma assessed as compound remaining at 1 uM incubated for 6 hrs. Type of data set: ADME, cell-free.
The nature of data set [3]: Clearance in female rat at 8 mg/kg,iv measured upto 24 hrs. Type of data set: ADME, organism-based. The note with it: in vivo. The method in brief:
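Rats were given a single iv injection at 2, 4 or 8 mg/kg. Plasma parent drug and released docetaxel were followed over time. Cmax, Tmax, AUC, MRT, t1/2, CL and Vss were reported for males, females and all animals combined.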

Data set [4] in a line: Volume of distribution at steady state in female rat at 4 mg/kg,iv measured upto 24 hrs. Type of data set: ADME, organism-based. The note with it: in vivo, read-out: Vdss.
Data set [5] is described as follows: Volume of distribution at steady state in rat at 8 mg/kg,iv measured upto 24 hrs. The following applies: in vivo, read-out: Vdss. Type of data set: ADME, organism-based.
The nature of data set [6]: Toxicity in male Sprague-Dawley rat assessed as maximal non-toxic dose at iv administration. Type of data set: organism-based. The following applies: in vivo, read-out: MNTD.
Data set [7] can be described thus: Drug metabolism in rat hepatocytes assessed as MDA-205 metabolite formation at 20 uM incubated for 180 mins. The note with it: 3 h. It counts as ADME, cell-based, Hepatocyte.
Data set [8] is described as follows: Clearance in male Beagle dog at 4 mg/kg,iv measured upto 24 hrs. The note with it: in vivo. Type of data set: ADME, organism-based, Canis lupus familiaris. In a few lines: (§2)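 Beagle dogs were given a single iv infusion at 1, 2 or 4 mg/kg. Plasma parent drug and released docetaxel were followed over time. Cmax, Tmax, AUC, MRT, t1/2, CL and Vss were reported by sex and for all dogs combined.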

Data set [9] has as its system 4T1. Put plainly: Antitumor activity against mouse 4T1 cells implanted in BALB/c mouse assessed as increase in tumor NOD1 expression level at 5 to 20 mg/kg,iv administrated once per week for 4 weeks by western blot assay. Type of data set: functional, organism-based. The following applies: dose 5-20 mg/kg. The method in brief: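 4T1 fat-pad model in BALB/c mice, iv once weekly for 4 weeks; MMP9, MMP2 and NOD1 in spleen, lung and tumour by western blot, β-actin loading control; bands averaged over five mice per group, representative of two independent experiments.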

Data set [10] can be described thus: Drug distribution in rat spleen at 4 mg/kg,iv measured by 0.25 hrs. Type of data set: ADME, organism-based. The note with it: in vivo. In a few lines:
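Rats received 4 mg/kg iv. Parent drug and released docetaxel were assayed in tissues and plasma from the first sampling at 0.25 h to 24 h. The lower limit of quantitation was 200 ng/g.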

A short description of data set [11]: Cmax in Beagle dog at 2 mg/kg,iv measured upto 24 hrs. Type of data set: ADME, organism-based, Canis lupus familiaris. On the set-up: dose 2 mg/kg, time < 24 hrs, route iv. The note with it: in vivo. In a few lines: as §2
The nature of data set [12]: MRT (0 to infinity) in male rat at 2 mg/kg,iv measured upto 24 hrs. Type of data set: ADME, organism-based. The note with it: in vivo.
The subject of the next data set is NCI-H460. In words: Antiproliferative activity against human NCI-H460 cells assessed inhibition of cell growth incubated for 72 hrs by SRB assay. It counts as functional, cell-based. The note with it: NCI-H460, 72 h.
Data set [13] can be described thus: AUC (0-infinity) in female Beagle dog at 4 mg/kg,iv measured upto 24 hrs. It counts as ADME, organism-based, Canis lupus familiaris. On the set-up: dose 4 mg/kg, time < 24 hrs, route iv. The following applies: in vivo. In a few lines: as §1
Data set [14] in a line: Half life in male rat at 4 mg/kg,iv measured upto 24 hrs. It counts as ADME, organism-based. The following applies: in vivo.
The test system of another data set is NCI-H1975. Put plainly: Antitumor activity against human NCI-H1975 cells xenografted with BALB/c mouse assessed as inhibition of tumor growth at 10 mg/kg,iv administrated once per week for 3 weeks. It counts as functional, organism-based. In a few lines:
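BALB/c nu/nu mice given subcutaneous human tumour cells in the right flank; dosing began at about 100–120 mm3 mean volume; iv once weekly for 3 weeks, with equimolar parent drug as positive control; tumour volume and weight measured; n = 8, mean ± SEM, ANOVA and Student's t test.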

A short description of data set [15]: Volume of distribution at steady state in Beagle dog at 1 mg/kg,iv measured upto 24 hrs. The note with it: in vivo, read-out: Vdss. It counts as ADME, organism-based, Canis lupus familiaris.
For data set [16], the system named is 4T1. Put plainly: Antitumor activity against mouse 4T1 cells implanted in BALB/c mouse assessed as decrease in serum MMP9 level at 10 mg/kg,iv administrated once per week for 4 weeks by ELISA. Type of data set: functional, organism-based. The method in brief: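 4T1 fat-pad model in BALB/c mice, iv 5–20 mg/kg once weekly for 4 weeks, with vehicle and naive groups; serum MMP9, TIMP-1, IL-6 and S100A9 measured by mouse ELISA kits.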

Data set [17] in a line: Stability in monkey hepatocyte assessed as compound remaining at 3 uM incubated upto 120 mins. Type of data set: ADME, cell-based, Macaca mulatta. The following applies: rhesus monkey, hepatocytes, 2 h.
Data set [18] in a line: Volume of distribution at steady state in male rat at 2 mg/kg,iv measured upto 24 hrs. The note with it: in vivo, read-out: Vdss. It counts as ADME, organism-based.
Data set [19] can be described thus: Stability in rat hepatocyte assessed as compound remaining at 3 uM incubated upto 120 mins. Type of data set: ADME, cell-based. The following applies: hepatocytes, 2 h.
Data set [20] is described as follows: Drug excretion in rat bile at 4 mg/kg,iv measured upto 48 hrs. Type of data set: ADME, organism-based. The following applies: read-out: Drug excretion. The method in brief:
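Rats were dosed iv. Bile was collected from 0 to 48 h, and cumulative excretion of the unchanged prototype was expressed as a percentage of the dose.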

Data set [21] in a line: Half life in female rat at 4 mg/kg,iv measured upto 24 hrs. It counts as ADME, organism-based. The note with it: in vivo.
Data set [22] can be described thus: Toxicity in Beagle dog assessed as decrease in blood pressure at 1 to 4 mg/kg,iv measured after 1 to 4 hrs. Type of data set: organism-based, Canis lupus familiaris. The following applies: in vivo, dose lower 1 mg/kg, time lower 1 hrs, dose upper 4 mg/kg, time upper 4 hrs.
The nature of data set [23]: AUC (0-infinity) in female rat at 4 mg/kg,iv measured upto 24 hrs. Type of data set: ADME, organism-based. Also noted: time < 24 hrs, dose 4 mg/kg, route iv. The note with it: in vivo. The method in brief:
as §1

Data set [24] can be described thus: Volume of distribution at steady state in female Beagle dog at 2 mg/kg,iv measured upto 24 hrs. It counts as ADME, organism-based, Canis lupus familiaris. The following applies: in vivo, read-out: Vdss.
Data set [25] in a line: AUC (0-infinity) in male Beagle dog at 1 mg/kg,iv measured upto 24 hrs. Type of data set: ADME, organism-based, Canis lupus familiaris. Also noted: dose 1 mg/kg, time < 24 hrs, route iv. The following applies: in vivo. In a few lines: as §1
Data set [26] has as its system 4T1. Put plainly: Antitumor activity against mouse 4T1 cells implanted in BALB/c mouse assessed as decrease in spleen MMP2 expression level at 5.7 mg/kg,iv administrated once per week for 4 weeks in presence of MDA-205 by western blot assay. It counts as functional, organism-based. The method in brief:
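4T1 cells injected into mammary fat pads of BALB/c mice. Saline vehicle or test article given iv once weekly for 4 weeks. Spleen, lung and tumor lysates immunoblotted for MMP2/MMP9 with β-actin as loading control. Bands averaged over five mice per group, representative of two independent experiments.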

Data set [27] deals with 4T1. In words: Antitumor activity against mouse 4T1 cells implanted in BALB/c mouse assessed as decrease in serum TIMP-1 level at 5.7 mg/kg,iv administrated once per week for 4 weeks by ELISA. Type of data set: functional, organism-based.
In data set [28] the test system is 4T1. Put plainly: Antitumor activity against mouse 4T1 cells xenografted with BALB/c mouse assessed as inhibition of tumor growth at 5.7 mg/kg,iv in presence of compound 5b administrated once per week for 4 weeks. The note with it: 4T1, 672 h. It counts as functional. In a few lines: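 4T1 cells injected into mammary fat pads of BALB/c mice. Dosing iv once per week for 4 weeks, saline vehicle; single-agent arms were given alone or with the peptide component (5b or 6). Endpoints were body weight, tumour volume, tumour weight, lung metastatic nodule count and lung metastasis score. Mean ± SEM, n = 10; ANOVA and Student's t test.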

Data set [29] in a line: Toxicity in BALB/c mouse xenografted with human HCT-116 cells assessed as side effects at 5.7 mg/kg,iv administrated once per week for 3 weeks. It counts as organism-based. The following applies: in vivo, 504 h. The method in brief:
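Nude BALB/c nu/nu mice received subcutaneous human tumour cells into the right flank. Dosing started at mean tumour volume of 100–120 mm3, iv once weekly for 3 weeks; the taxane arm was an equimolar control. Body weight and overt side effects were monitored. Mean ± SEM, n = 8.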

Consider `CC(=O)O[C@@]12CO[C@@H]1C[C@H](O)[C@@]1(C)C(=O)[C@H](O)C3=C(C)[C@@H](OC(=O)[C@H](OC(=O)CCC(=O)NCCCC[C@H](NC(=O)CC[C@@H](NC(=O)[C@H](C)NC(=O)/C=C/c4ccc(F)cc4Cl)C(N)=O)C(=O)O)[C@@H](NC(=O)OC(C)(C)C)c4ccccc4)C[C@@](O)([C@@H](OC(=O)c4ccccc4)[C@H]21)C3(C)C`, for which the AUC(0-t) at 24 h in data set [1] turned out to be 4320 ng·h/mL. Further, the Stability result in [2], in data set [17] and in [19] was “Stable” each time. The clearance came out at 3.39 mL/min/kg in [3] and 4.56 mL/min/kg in data set [8]. Moreover, the Vd amounted to 0.08 L/kg in data set [4]; 0.096 L/kg in data set [5]; 0.169 L/kg in data set [15]; 0.076 L/kg in [18]; 0.077 L/kg in [24]. Also, in data set [6], the NOAEL was 4 mg/kg. Moreover, the Drug metabolism result in [7] is “Metabolite_Detected”. Besides, the result in the data set on 4T1 [9] was inactive. The Drug uptake entry in [10] is on record as “Active”. The same compound registered a maximum concentration (Cmax) in data set [11] of 12700 ng/mL. The compound further returned an MRT inf in data set [12] of 13.9 min. Further, the pIC50 in the data set with NCI-H460 was 7.79. Also, the AUC(0-inf) came out at 20300 ng·h/mL in data set [13], 13000 ng·h/mL in data set [23] and 1630 ng·h/mL in data set [25]. The half-life is 10.7 min in data set [14] and 10.4 min in [21]. For the same compound, the inhibition result with NCI-H1975 was “Active”. Besides, the result with 4T1 [16] was Active. In data set [20], the dose excreted at 48 h amounted to 82.9%. The Activity result in data set [22] is reported as “Non-Toxic”.

With `CC(=O)O[C@@]12CO[C@@H]1C[C@H](O)[C@@]1(C)C(=O)[C@H](O)C3=C(C)[C@@H](OC(=O)[C@H](O)[C@@H](NC(=O)OC(C)(C)C)c4ccccc4)C[C@@](O)([C@@H](OC(=O)c4ccccc4)[C@H]21)C3(C)C` [DOCETAXEL ANHYDROUS], the outcome in the data set on 4T1 [26] was inactive. Also, in the data set with 4T1 [27], the result was Active. The inhibition in vivo at 5.7 mg/kg in the data set on 4T1 [28] came out at 14.4%. The Activity entry in data set [29] is given as “Non-Toxic”.
